pKi: −log10 of the molar value.
Columns and labels:
[1] = target: T1, Coagulation factor X (Homo sapiens, UniProt P00742); assay: Binding affinity against human Coagulation factor Xa
Target sequence in this assay (P00742 41-179 limits assumed): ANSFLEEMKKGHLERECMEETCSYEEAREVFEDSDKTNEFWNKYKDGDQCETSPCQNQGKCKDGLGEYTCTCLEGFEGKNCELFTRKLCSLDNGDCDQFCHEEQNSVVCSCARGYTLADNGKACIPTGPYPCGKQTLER
Target sequence in this assay (P00742 235-488 limits assumed): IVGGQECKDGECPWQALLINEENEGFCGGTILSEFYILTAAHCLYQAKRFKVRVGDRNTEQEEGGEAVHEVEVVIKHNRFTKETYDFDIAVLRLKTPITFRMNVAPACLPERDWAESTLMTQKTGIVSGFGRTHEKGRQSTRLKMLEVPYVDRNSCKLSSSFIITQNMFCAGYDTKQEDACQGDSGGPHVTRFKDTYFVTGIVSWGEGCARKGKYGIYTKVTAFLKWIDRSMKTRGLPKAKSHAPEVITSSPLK

[2] = target: Serine protease 1 (Homo sapiens, UniProt P07477); assay: Binding affinity determined against human trypsin
[3] = target: Prothrombin (Homo sapiens, UniProt P00734); assay: Binding affinity against human thrombin
[4] = test system: Caco-2; assay: Apparent cell permeability in Caco-2 cell line; type: functional, cell-based; settings: Homo sapiens
[5] = target: Urokinase-type plasminogen activator (Homo sapiens, UniProt P00749); assay: Binding affinity determined against human urokinase
[6] = target: Chymotrypsinogen B (Homo sapiens, UniProt P17538); assay: Binding affinity determined against human Chymotrypsin
Chymotrypsinogen B, sequence (P17538 34-164 limits assumed, other chains not shown): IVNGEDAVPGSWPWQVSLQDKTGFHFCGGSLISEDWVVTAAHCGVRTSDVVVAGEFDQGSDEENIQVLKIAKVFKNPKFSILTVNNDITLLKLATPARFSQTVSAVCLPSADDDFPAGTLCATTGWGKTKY
Chymotrypsinogen B, sequence (P17538 167-263 limits assumed, other chains not shown): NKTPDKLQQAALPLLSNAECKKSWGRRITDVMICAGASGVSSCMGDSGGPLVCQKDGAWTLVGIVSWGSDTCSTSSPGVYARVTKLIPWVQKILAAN
Summary of the method: (§1)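 Absorbance at 405 nm followed for 30 min. Percent activity taken from rates against no-inhibitor controls, then converted to Ki using Km and substrate concentration. Run in duplicate alongside internal standards.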

[7] = species on record: Oryctolagus cuniculus
[8] = Binding affinity of compound was determined against human plasma protein; type: ADME, cell-free
Summary of the method: (§2)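 Human or rabbit plasma protein binding determined by equilibrium dialysis.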

[9] = Activated partial thromboplastin time was determined in human plasma; type: functional
Summary of the method: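 Pooled human plasma obtained by centrifugation at 2000g for 10 min, kept on ice. Inhibitor taken from a 10 mM DMSO stock, diluted in plasma, held on ice. Five to seven concentrations, each in duplicate. Alexin aPTT reagent added after plasma warmed 1 min at 37 °C. Clotting time compared with control plasma; the concentration doubling aPTT is reported.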

[10] = Binding affinity of compound was determined against rabbit plasma protein; type: ADME, cell-free, Oryctolagus cuniculus; summary of the method: as §2
[11] = Binding affinity against human plasma protein was determined; type: ADME, cell-free; summary of the method: as §2
[12] = Half life in dogs upon 0.4 mg/kg intravenous administration; type: ADME, organism-based, Canis lupus familiaris; design: dose 0.4 mg/kg, route intravenous; settings: dog, in vivo
Summary of the method: (§3)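 Dogs dosed with the compounds as TFA salts in an N-in-1 (cassette) format, 0.4 mg/kg intravenously and 0.2 mg/kg orally.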

[13] = target: Vitamin K-dependent protein C (Homo sapiens, UniProt P04070); assay: Binding affinity determined against human activated protein C; summary of the method: as §1
Vitamin K-dependent protein C, sequence (P04070 43-197 limits assumed): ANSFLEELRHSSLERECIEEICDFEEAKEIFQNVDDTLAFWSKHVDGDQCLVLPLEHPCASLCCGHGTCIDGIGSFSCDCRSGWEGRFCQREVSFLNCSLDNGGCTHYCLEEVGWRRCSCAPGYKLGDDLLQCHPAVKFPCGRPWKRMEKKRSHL
Vitamin K-dependent protein C, sequence (P04070 212-461 limits assumed): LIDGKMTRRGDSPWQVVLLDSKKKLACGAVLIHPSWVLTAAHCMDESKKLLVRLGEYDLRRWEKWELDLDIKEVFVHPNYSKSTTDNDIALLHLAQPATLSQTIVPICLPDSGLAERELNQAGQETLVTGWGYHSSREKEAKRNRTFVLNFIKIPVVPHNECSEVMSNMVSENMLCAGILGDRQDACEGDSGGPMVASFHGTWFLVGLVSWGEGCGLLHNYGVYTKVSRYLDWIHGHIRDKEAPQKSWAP

[14] = target: Coagulation factor XI (Homo sapiens, UniProt P03951); assay: Binding affinity determined against coagulation factor XI; summary of the method: as §1
Coagulation factor XI, sequence (P03951 19-387 limits assumed): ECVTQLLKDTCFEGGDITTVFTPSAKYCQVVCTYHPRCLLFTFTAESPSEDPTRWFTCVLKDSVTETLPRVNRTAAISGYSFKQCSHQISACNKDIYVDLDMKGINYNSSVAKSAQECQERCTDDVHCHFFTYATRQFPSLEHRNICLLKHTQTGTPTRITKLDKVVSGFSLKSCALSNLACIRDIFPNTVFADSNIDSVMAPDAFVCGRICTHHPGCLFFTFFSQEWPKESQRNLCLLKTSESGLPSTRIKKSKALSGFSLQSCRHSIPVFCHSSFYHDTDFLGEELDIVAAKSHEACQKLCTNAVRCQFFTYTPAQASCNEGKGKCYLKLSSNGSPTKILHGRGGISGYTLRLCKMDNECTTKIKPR
Coagulation factor XI, sequence (P03951 388-625 limits assumed): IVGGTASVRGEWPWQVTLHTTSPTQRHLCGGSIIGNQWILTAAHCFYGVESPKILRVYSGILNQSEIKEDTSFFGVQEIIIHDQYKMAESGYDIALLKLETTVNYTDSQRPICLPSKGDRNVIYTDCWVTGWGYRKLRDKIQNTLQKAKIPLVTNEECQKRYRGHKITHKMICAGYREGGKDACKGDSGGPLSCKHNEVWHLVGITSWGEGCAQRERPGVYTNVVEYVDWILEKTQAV

[15] = Steady state volume of distribution in dogs upon 0.4 mg/kg intravenous administration; type: ADME, organism-based, Canis lupus familiaris; design: dose 0.4 mg/kg, route intravenous; settings: dog, in vivo, read-out: Vdss; summary of the method: as §3
[16] = Oral bioavailability of compound was determined in dogs upon 0.2 mg/kg administration; type: ADME, organism-based, Canis lupus familiaris; settings: dog, in vivo; summary of the method: as §3
[17] = test system: Caco-2; assay: Apparent permeability in Caco-2 (human carcinoma) cells
[18] = target: Coagulation factor IX (Homo sapiens, UniProt P00740); assay: Binding affinity against human Coagulation factor IX
Coagulation factor IX, sequence (P00740 47-191 limits assumed): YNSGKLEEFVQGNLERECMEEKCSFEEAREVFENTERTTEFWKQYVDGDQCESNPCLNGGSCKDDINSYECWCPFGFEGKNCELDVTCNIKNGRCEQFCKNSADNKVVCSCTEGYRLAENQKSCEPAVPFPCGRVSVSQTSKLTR
Coagulation factor IX, sequence (P00740 227-461 limits assumed): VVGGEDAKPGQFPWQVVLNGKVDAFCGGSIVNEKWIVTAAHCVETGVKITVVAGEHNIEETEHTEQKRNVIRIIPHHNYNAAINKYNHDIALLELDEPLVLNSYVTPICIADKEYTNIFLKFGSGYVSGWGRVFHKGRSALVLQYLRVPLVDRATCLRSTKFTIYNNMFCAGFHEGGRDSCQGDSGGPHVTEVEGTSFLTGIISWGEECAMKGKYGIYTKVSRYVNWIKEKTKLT

[19] = Oral bioavailability in dogs at 0.2 mg/kg (n=2); type: ADME, organism-based, Canis lupus familiaris; settings: dog, in vivo
Summary of the method: (§4)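 Dog pharmacokinetics with compounds given as TFA salts in an N-in-1 (cassette) format, at 0.4 mg/kg intravenously and 0.2 mg/kg orally.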

[20] = target: T2, Coagulation factor VII (Homo sapiens, UniProt P08709); assay: Binding affinity against human Coagulation factor VII
T2 sequence (P08709 whole entry): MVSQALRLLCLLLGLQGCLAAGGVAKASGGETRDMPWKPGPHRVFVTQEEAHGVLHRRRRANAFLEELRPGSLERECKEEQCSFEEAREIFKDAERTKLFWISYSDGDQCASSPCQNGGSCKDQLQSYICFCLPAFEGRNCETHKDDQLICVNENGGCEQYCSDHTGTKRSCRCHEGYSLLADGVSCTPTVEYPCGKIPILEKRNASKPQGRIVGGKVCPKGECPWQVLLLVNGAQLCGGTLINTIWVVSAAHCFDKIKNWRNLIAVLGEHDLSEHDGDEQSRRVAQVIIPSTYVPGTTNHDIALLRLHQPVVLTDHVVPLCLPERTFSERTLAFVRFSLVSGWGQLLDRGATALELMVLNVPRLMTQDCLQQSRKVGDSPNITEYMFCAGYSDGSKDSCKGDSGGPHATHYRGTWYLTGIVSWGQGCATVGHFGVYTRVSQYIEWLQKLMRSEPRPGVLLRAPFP

[21] = Steady state volume of distribution in dogs at 0.4 mg/kg intravenous administration; type: ADME, organism-based, Canis lupus familiaris; design: dose 0.4 mg/kg, route intravenous; settings: dog, in vivo, read-out: Vdss; summary of the method: as §4
[22] = Clearance in dogs at 0.4 mg/kg intravenous administration; type: ADME, organism-based, Canis lupus familiaris; design: dose 0.4 mg/kg, route intravenous; settings: dog, in vivo; summary of the method: as §4
[23] = Oral bioavailability of compound was determined in dogs upon administration of 0.2 mg/kg; type: ADME, organism-based, Canis lupus familiaris; settings: dog, in vivo; summary of the method: as §4
[24] = Half life period in dogs at 0.4 mg/kg intravenous administration; type: ADME, organism-based, Canis lupus familiaris; design: dose 0.4 mg/kg, route intravenous; settings: dog, in vivo; summary of the method: as §4
[25] = target: T1, Coagulation factor X; assay: Binding affinity against blood clotting factor X
Target sequence in this assay (P00742 whole entry, looked up): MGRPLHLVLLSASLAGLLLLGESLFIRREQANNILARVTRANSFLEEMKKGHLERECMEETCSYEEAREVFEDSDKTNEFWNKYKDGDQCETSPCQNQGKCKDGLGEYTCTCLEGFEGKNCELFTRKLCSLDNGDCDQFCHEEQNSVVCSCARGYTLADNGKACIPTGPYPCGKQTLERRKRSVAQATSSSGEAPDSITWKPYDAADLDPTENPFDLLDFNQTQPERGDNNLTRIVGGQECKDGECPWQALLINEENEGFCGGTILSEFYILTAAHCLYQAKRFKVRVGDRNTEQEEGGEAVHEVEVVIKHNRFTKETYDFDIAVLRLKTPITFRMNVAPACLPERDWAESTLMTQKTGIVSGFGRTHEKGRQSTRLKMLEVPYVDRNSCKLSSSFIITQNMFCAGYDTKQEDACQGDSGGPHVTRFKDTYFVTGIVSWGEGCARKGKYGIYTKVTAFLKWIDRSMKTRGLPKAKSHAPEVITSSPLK

Serine protease 1, sequence (P07477 whole entry): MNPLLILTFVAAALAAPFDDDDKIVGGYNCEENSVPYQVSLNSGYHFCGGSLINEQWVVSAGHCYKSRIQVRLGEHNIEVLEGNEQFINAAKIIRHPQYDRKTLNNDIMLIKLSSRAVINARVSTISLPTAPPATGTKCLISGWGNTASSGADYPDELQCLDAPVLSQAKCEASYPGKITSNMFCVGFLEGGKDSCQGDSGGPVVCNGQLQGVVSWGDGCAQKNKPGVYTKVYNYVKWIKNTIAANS

SMILES	pKi [1]	pKi [3]	pKi [2]	Permeability [4] [nm/s]	concentration doubling aPTT [9] [µM]	other results
Cc1nccn1-c1ccc(NC(=O)c2cc(C(F)(F)F)nn2-c2ccc3onc(N)c3c2)c(-n2ccnc2C)c1	8.80	6.10	–	–	–	–
CS(=O)(=O)c1ccccc1-c1ccc(NC(=O)c2cc(C(F)(F)F)nn2-c2cccc(CN)c2)c(F)c1	–	–	–	–	–	pKi [5]: < 4.77; pKi [6]: < 4.77; ID50 [7]: 1.1 µmol/kg/h
Cc1nccn1-c1ccc(NC(=O)c2cc(C(F)(F)F)nn2-c2ccc3onc(N)c3c2)c(F)c1	9.15	–	–	74.1	24.4	Binding [8]: 98%
Nc1noc2ccc(-n3nc(C(F)(F)F)cc3C(=O)Nc3ccc(-c4ccncc4S(N)(=O)=O)cc3F)cc12	10.00	6.13	< 5.38	5.4	15.5	–
CN(C)Cc1nccn1-c1ccc(NC(=O)c2cc(C(F)(F)F)nn2-c2ccc3onc(N)c3c2)c(F)c1.Cl [RAZAXABAN HYDROCHLORIDE]	–	–	–	–	–	Binding [10]: 93.4%; Binding [11]: 90.5%; half-life [12]: 3.4 h; pKi [13]: 4.71; pKi [14]: < 4.92; Vd [15]: 5.3 L/kg; bioavailability [16]: 84%; ID50 [7]: 1.6 µmol/kg/h; Permeability [17]: 55.6 nm/s
Nc1noc2ccc(-n3nc(C(F)(F)F)cc3C(=O)Nc3ccc(C(=O)N4CCCC4)cc3F)cc12	9.04	5.10	< 5.28	249	13.8	–
Cn1ccnc1-c1ccc(NC(=O)c2cc(C(F)(F)F)nn2-c2ccc3onc(N)c3c2)c(F)c1	9.29	7.47	< 5.60	46.9	9.4	–
CCc1nccn1-c1ccc(NC(=O)c2cc(C(F)(F)F)nn2-c2ccc3onc(N)c3c2)c(F)c1	9.14	–	–	33.2	14.3	Binding [8]: 95%
CNCc1nccn1-c1ccc(NC(=O)c2cc(C(F)(F)F)nn2-c2ccc3onc(N)c3c2)c(F)c1	9.77	5.77	–	2	5.9	Vd [21]: 4.6 L/kg; Binding [8]: 85.6%; clearance [22]: 1.1 L/h/kg; bioavailability [23]: 27%; half-life [24]: 3.7 h; pKi [25]: 9.77

The next lines start with results.

pKi [1]	pKi [3]	SMILES	pKi [2]	Permeability [4] [nm/s]	concentration doubling aPTT [9] [µM]	other results
9.80	5.64	Nc1noc2ccc(-n3nc(C(F)(F)F)cc3C(=O)Nc3ccc(-c4ccccc4S(N)(=O)=O)cc3F)cc12	< 5.80	< 1	–	–
8.55	6.70	COc1cc(-n2ccnc2C)ccc1NC(=O)c1cc(C(F)(F)F)nn1-c1ccc2onc(N)c2c1	–	–	–	–
8.20	4.70	Nc1noc2ccc(-n3nc(C(F)(F)F)cc3C(=O)Nc3ccc(N4CCOCC4)cc3F)cc12	< 5.28	–	–	–
8.80	–	CC(C)c1nccn1-c1ccc(NC(=O)c2cc(C(F)(F)F)nn2-c2ccc3onc(N)c3c2)c(F)c1	–	–	–	–
8.11	< 4.68	Cc1nccn1-c1ccc(NC(=O)c2cc(C(F)(F)F)nn2-c2ccc3onc(N)c3c2)c(C(N)=O)c1	–	–	–	–
9.28	–	Cc1nccn1-c1ccc(NC(=O)c2cc(C(F)(F)F)nn2-c2ccc3onc(N)c3c2)c(C#N)c1	–	< 1	–	–
9.00	5.77	Nc1noc2ccc(-n3nc(C(F)(F)F)cc3C(=O)Nc3ccc(-n4ccnc4CO)cc3F)cc12	–	1	–	–
10.05	5.20	CS(=O)(=O)c1ccccc1-c1ccc(NC(=O)c2cc(C(F)(F)F)nn2-c2ccc3onc(N)c3c2)c(F)c1	< 5.28	< 1	–	pKi [18]: 5.46; pKi [5]: 4.80; pKi [6]: 5.64; pKi [13]: 4.55; bioavailability [19]: 2%; pKi [20]: < 4.82
8.52	5.46	NCc1nccn1-c1ccc(NC(=O)c2cc(C(F)(F)F)nn2-c2ccc3onc(N)c3c2)c(F)c1	–	–	–	–
9.43	6.22	Nc1noc2ccc(-n3nc(C(F)(F)F)cc3C(=O)Nc3ccc(-n4ccnc4CN4CCCC4)cc3F)cc12	–	230	–	–
9.22	5.96	Cc1nccn1-c1ccc(NC(=O)c2cc(C(F)(F)F)nn2-c2ccc3onc(N)c3c2)cc1	–	8.2	–	–
